The source of these data is ChEMBL document CHEMBL4000256, “Light-Regulated NO Release as a Novel Strategy To Overcome Doxorubicin Multidrug Resistance” (ACS Med Chem Lett, 2017).

Active and inactive are the calls of the source. No cut-off for these calls is given here. A value given as a limit tells only on which side of the number the result lay.

The nature of series [1]: Half life in DMEM medium. It counts as physicochemical.
Series [2] can be described thus: Induction of NO release in pH 7.4 PBS irradiated with 7 mW/cm2 light at 10 uM after 0.5 hrs by amperometric detection assay. In a few lines: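 NO release recorded during alternating light (λexc 405 nm) and dark cycles. Solution at 10 μM in PBS (pH 7.4, 10 mM, 3% DMSO), with or without 18 μM ct-DNA.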
For series [3], the species on record is Homo sapiens. The experiment in a line: […] in 7 mW/cm'2 irradiated human M14 cells assessed as increase in LDH release at 5 uM measured after 20 mins by spectrophotometric method.
For series [4], the system named is M14. The experiment in a line: Dark toxicity in human M14 cells assessed as increase in LDH release at 5 uM measured after 20 mins by spectrophotometric method. It counts as cell-based. Conditions: m14, 20 min. A digest of the protocol: (§1)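 Cells (M14 melanoma, human fibroblasts or rat H9c2 cardiomyocytes) kept 20 min at room temperature in PBS in the dark, with 5 μM compound, given alone or with equimolar 5 μM doxorubicin. Cytotoxicity read as extracellular LDH release. Triplicate measurements, n = 3.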

The species named for series [5] is Homo sapiens. The series can be described thus: Inhibition of Pgp in 7 mW/cm'2 irradiated human M14 cells assessed as nitration of tyrosine in pgp at 5 uM measured after 20 mins in presence of doxorubicin by immunoblotting. A digest of the protocol: (§2)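 M14 melanoma cells held 20 min at room temperature in PBS under 400 nm light (7 mW/cm2) with 5 μM compound, alone or with equimolar doxorubicin. Nitrated ABC transporters (Pgp, MRP1, MRP4, BCRP) detected by immunoblot.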

In series [6] the test system is M14. The experiment in a line: Cytotoxicity against 7 mW/cm'2 irradiated human M14 cells assessed as increase in LDH release at 5 uM measured after 20 mins by spectrophotometric method. It counts as functional, cell-based. A digest of the protocol: (§3)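 Cells (M14 melanoma, human fibroblasts or rat H9c2 cardiomyocytes) kept 20 min at room temperature in PBS under 400 nm light (7 mW/cm2), alone or with 5 μM compound, given alone or with equimolar 5 μM doxorubicin. Damage read as extracellular LDH release. Triplicate measurements, n = 3.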
(LDH in the medium is a marker of cell lysis.)

Series [7] has as its system M14. The experiment in a line: Cytotoxicity against 7 mW/cm'2 irradiated human M14 cells assessed as increase in LDH release at 5 uM coadministered with DOX measured after 20 mins by spectrophotometric method. It counts as functional, cell-based. In a few lines: as §3
Series [8] addresses T1, ATP-binding cassette sub-family C member 4 (Homo sapiens, UniProt O15439).
T1 sequence (O15439 whole entry): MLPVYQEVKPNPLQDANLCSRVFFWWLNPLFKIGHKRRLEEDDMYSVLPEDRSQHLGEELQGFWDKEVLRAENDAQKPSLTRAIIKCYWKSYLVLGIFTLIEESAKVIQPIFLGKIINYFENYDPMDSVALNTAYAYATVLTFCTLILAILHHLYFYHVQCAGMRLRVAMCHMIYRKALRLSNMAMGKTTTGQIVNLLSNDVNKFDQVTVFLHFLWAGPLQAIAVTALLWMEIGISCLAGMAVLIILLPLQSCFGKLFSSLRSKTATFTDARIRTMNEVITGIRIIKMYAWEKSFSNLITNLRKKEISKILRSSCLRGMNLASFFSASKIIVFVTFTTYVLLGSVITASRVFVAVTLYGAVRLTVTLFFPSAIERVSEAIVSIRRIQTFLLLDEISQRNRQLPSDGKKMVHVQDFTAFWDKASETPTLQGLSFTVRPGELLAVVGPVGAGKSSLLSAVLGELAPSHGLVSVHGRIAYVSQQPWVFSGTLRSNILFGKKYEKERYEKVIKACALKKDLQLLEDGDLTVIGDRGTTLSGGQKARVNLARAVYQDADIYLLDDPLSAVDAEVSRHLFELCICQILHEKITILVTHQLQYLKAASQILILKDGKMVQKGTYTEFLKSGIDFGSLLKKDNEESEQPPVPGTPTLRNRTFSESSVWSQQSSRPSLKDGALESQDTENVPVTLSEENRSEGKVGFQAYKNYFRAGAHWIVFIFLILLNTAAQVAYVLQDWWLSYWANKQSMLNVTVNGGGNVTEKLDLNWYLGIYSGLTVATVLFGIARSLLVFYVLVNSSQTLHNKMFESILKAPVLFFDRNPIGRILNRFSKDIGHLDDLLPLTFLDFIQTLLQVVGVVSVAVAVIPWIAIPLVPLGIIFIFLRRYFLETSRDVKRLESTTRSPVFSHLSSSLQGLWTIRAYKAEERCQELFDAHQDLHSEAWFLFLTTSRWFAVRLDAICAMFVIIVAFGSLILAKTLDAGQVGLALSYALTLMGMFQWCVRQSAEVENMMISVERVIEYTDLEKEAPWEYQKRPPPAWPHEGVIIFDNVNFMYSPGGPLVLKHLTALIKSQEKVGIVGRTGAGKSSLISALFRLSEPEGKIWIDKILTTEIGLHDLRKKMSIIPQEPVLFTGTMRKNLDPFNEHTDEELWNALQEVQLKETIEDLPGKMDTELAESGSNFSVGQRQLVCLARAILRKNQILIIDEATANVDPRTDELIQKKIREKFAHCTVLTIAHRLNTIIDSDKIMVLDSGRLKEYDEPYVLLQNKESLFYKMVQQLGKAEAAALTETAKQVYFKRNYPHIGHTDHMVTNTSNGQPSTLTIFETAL
The series can be described thus: Inhibition of MRP4 in 7 mW/cm'2 irradiated human M14 cells assessed as reduction in ATPase activity at 5 uM measured after 20 mins in presence of doxorubicin by immunoblotting. In a few lines:
(§4)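 M14 melanoma cells held 20 min at room temperature in PBS under 400 nm light (7 mW/cm2) with 5 μM compound, alone or with equimolar doxorubicin. Transporter ATPase activity then measured; n = 3.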
(In general: Immunoblotting shows a protein as a band on a membrane.)

Series [9] concerns the target T2, Multidrug resistance-associated protein 1 (Homo sapiens, UniProt P33527). The experiment in a line: Inhibition of MRP1 in 7 mW/cm'2 irradiated human M14 cells assessed as nitration of tyrosine in MRP1 at 5 uM measured after 20 mins in presence of doxorubicin by immunoblotting. A digest of the protocol:
as §2

In series [10] the test system is Fibroblast. The experiment in a line: Dark toxicity against human fibroblasts at 5 uM measured after 20 mins co-incubated with doxorubicin by spectrophotometric method. It counts as cell-based. A digest of the protocol:
as §1

In series [11] the target is T2, Multidrug resistance-associated protein 1. The series can be described thus: Inhibition of MRP1 in 7 mW/cm'2 irradiated human M14 cells assessed as reduction in ATPase activity at 5 uM measured after 20 mins in presence of doxorubicin by immunoblotting. In a few lines: as §4

T2 sequence (P33527 whole entry): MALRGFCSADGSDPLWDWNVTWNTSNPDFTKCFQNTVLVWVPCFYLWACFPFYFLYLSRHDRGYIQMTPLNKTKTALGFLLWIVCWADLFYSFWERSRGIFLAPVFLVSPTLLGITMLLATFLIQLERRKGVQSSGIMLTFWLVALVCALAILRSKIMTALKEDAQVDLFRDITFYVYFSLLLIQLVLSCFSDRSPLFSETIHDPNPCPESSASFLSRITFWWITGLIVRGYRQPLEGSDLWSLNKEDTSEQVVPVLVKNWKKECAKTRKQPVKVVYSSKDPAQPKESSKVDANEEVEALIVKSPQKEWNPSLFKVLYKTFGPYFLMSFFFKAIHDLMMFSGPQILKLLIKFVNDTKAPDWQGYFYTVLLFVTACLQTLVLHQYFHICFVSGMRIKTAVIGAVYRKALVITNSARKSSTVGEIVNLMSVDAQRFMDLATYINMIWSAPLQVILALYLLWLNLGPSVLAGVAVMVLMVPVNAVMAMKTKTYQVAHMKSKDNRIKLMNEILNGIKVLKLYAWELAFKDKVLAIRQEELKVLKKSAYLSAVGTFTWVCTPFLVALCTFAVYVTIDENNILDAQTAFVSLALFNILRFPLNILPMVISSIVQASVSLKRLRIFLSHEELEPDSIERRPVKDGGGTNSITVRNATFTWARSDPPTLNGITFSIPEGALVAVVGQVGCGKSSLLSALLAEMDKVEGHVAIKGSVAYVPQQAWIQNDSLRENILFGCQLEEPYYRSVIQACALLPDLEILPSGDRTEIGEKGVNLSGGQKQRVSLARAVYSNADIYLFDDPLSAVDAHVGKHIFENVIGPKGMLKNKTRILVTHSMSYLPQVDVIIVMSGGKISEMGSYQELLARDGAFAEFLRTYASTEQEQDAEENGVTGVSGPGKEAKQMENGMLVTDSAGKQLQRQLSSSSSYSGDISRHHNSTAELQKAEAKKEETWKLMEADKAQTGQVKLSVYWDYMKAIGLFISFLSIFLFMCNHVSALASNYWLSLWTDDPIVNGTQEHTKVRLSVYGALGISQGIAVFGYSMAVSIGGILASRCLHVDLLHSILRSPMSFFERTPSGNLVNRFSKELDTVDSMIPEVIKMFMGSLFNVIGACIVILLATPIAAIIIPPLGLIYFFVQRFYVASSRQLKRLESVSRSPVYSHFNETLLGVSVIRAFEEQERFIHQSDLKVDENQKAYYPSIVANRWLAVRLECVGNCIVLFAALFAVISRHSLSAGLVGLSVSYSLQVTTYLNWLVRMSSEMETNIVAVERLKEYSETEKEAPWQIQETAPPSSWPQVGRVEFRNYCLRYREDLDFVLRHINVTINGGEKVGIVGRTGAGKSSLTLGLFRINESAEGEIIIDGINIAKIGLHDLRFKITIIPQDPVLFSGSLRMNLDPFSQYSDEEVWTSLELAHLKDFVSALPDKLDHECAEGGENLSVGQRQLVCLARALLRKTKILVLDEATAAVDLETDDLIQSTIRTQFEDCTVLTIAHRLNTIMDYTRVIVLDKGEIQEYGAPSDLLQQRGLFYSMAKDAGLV

A word on the half-life: it is how long it takes for the measured level to halve. High values mean slow loss, low ones fast loss. Regarding `COc1cccc2c1C(=O)c1c(O)c3c(c(O)c1C2=O)C[C@@](O)(C(=O)COC(=O)c1ccc(C(=O)NCCCNc2ccc([N+](=O)[O-])c(C(F)(F)F)c2)cc1)C[C@@H]3O[C@H]1C[C@H](N)[C@H](O)[C@H](C)O1.Cl`, in series [1], the half-life was greater than 24 h. For the same compound, the result in [2] was Active. The inhibition entry in [3] was “Active”.
Turning to `NCCCNc1ccc([N+](=O)[O-])c(C(F)(F)F)c1`, the Activity entry in series [4] and in series [10] was “Non-Toxic” throughout. The inhibition result in series [5] was “Active”. In addition, in series [6], the outcome was inactive. Further, the outcome in series [7] was Active. Moreover, the “inhibition (INH)” value in series [8], in [9] and in series [11] was “Active” throughout.
